# High-throughput results (PubChem)
# Shown are actives, neighbours in structure and some others; about 3.9% of the full set was active somewhere.
# GAA850 FXN act: FXN promoter activators, primary screen, cell-based, luciferase luminescence, HEK293 lucGAA850; HEK293 lucGAA850 FXN promoter luciferase reporter, 24 h; percent of 10 µM SAHA response; activation, % at 6 µM; 0.56% of 360,000 active;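 active = activation above the average of all compounds screened plus 3 SD, cutoff fixed separately per campaign, cut at about 7.5% in these data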;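 note: 0% = DMSO wells and 100% = 10 µM SAHA wells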
# HIF activator: HIF pathway transcriptional activators, primary screen, cell-based, U2OS HRE-luciferase, luminescence | U2OS HRE-luciferase reporter; normalized: DMSO 0%, desferrioxamine 100% | activation, % at 7.5 µM (by protocol) | 0.32% of 300,000 active | AID 1910, 2009;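 active = mean activation of at least 10% of the iron chelator positive control signal, with at least half of replicates also reaching 10%; inconclusive = mean and replicate majority disagree about reaching 10%; inactive = mean and most replicates under 10%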
# ABCB6 inh 2: ABCB6 transporter inhibitors, primary screen, K562-ABCB6 cells, flow cytometry, MLPCN library; ATP-binding cassette sub-family B member 6 (Homo sapiens), Q9NP58; K562-ABCB6 porphyrin accumulation, 1 h; active compounds read low; fluorescence ratio to DMSO, % at 10 µM; 0.19% of 360,000 active;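 active = fluorescence ratio to DMSO below 75%, the collection mean minus 3 SD; inconclusive = too few cells collected in the well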;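 note: signal is porphyrin accumulated inside mitochondria; 100% equals median channel fluorescence of DMSO control wells; lower ratio means ABCB6 inhibition with less porphyrin fluorescence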
# Target sequence (Q9NP58 whole entry, looked up): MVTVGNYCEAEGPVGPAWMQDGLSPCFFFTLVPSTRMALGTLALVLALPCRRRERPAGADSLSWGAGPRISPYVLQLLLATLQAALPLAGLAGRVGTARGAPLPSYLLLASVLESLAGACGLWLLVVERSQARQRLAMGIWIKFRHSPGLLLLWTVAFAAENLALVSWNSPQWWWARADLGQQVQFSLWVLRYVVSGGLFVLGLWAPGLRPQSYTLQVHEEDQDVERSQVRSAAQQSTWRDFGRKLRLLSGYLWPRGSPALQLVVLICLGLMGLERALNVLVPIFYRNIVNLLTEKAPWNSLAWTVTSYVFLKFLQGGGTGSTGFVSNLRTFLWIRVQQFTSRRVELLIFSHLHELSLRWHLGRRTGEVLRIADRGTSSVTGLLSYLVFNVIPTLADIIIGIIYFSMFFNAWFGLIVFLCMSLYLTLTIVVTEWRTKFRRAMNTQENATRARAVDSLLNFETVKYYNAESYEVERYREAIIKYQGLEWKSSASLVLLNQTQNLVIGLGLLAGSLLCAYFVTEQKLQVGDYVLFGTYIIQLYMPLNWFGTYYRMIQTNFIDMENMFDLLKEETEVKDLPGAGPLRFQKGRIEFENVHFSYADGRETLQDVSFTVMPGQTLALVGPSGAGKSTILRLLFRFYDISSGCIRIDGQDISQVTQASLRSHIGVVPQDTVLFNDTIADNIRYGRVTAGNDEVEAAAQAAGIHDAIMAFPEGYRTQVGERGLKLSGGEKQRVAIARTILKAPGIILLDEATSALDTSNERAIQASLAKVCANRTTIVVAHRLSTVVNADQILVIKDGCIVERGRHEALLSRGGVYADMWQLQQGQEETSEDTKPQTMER
# SR-BI HDL uptake: inhibitors of SR-BI mediated HDL lipid uptake, primary screen, ldlA[mSR-BI] cells, fluorescence, single point; AID 488896, 2010; 0.96% of 320,000 active; Scavenger receptor class B member 1 (Mus musculus), Q61009; inhibition, % at 12.5 µM; ldlA[mSR-BI] CHO cells, DiI-HDL uptake fluorescence, 3 h;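 active = mean replicate inhibition of at least 70% and a set share of replicates each scoring 70 or more; inconclusive = meets just one of the two criteria; inactive = fails both criteria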;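 note: 0% = median of neutral control wells and 100% = median of positive control wells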
# SR-BI uptake up: activators of SR-BI mediated DiI-HDL uptake, primary screen, ldlA[mSR-BI] CHO cells, DiI fluorescence. 0.096% of 320,000 active. activation, % at 12.5 µM. 3 h; 100 = double the neutral-control signal;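 active = mean replicate activation of at least 60% and every replicate at or above 60%; inconclusive = mean or all-replicate condition met, but not both; inactive = mean below 60% and not all replicates reaching 60%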;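 note: 0% = median plate neutral-control signal and 100% = twice that signal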
#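 Test system: SR-BI-overexpressing, LDLR-lacking CHO cells; Also added: labelled HDL, 10 µg/mL; Measured by: bottom-read cell fluorescence after medium removal, ex 550/em 595 nm; Timing: 3 h uptake period with compound, 37 °C; Buffer or medium: F12, 0.5% BSA, 25 mM HEPES; Doses: single compound concentration, delivered by pin transfer.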
# AHR act: AHR activators, primary screen, cell-based, luminescence, luciferase reporter, human. AHR-responsive luciferase reporter cells. activation, % at 5 µM. 2.5% of 320,000 active. Aryl hydrocarbon receptor (Homo sapiens), P35869; in the data active = activation above about 47%;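 note: 0% = vehicle wells and 100% = reference agonist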
# * hit, by the source's call; ? = inconclusive; nt = not tested or not shown.
SMILES,GAA850 FXN act,HIF activator,ABCB6 inh 2,SR-BI HDL uptake,SR-BI uptake up,AHR act
CC(/C=N\Nc1nnc2c(n1)[nH]c1c(C)cccc12)=C\c1ccco1,2.7,0.0,103.0,-20.5,20.5,56.8*
COCCNC(=O)Cn1c(=O)n(Cc2ccc(C(=O)NCc3ccco3)cc2)c(=O)c2ccccc21,0.1,0.0,98.0,-6.9,6.9,-2.0
CC1(C)CC(=O)c2cc(OCC(=O)N3CCN(c4ccccc4F)CC3)ccc2O1,-0.2,0.2,102.0,24.0,-24.0,12.2
CC(=O)N1CCN(C(=S)NCCc2ccccc2)CC1,-0.3,0.3,105.0,-14.0,14.0,2.3
COc1ccc(C(=O)Nc2cccc(-c3ccc(N4CCOCC4)nn3)c2)cc1OC,0.7,3.4,90.0,75.3*,-75.3,8.1
CSc1ccc(/C=N/NC(=O)CNc2ccc3ccccc3c2)cc1,2.9,-0.1,107.0,26.6,-26.6,67.5*
CCc1ccccc1NC(=S)N(Cc1cccnc1)Cc1ccco1,1.6,0.0,97.0,3.0,-3.0,4.6
COC(=O)C1=NN(C(=O)c2cccc(Br)c2)C(O)(c2ccc(Cl)cc2)C1 (centres undefined),2.0,-0.3,101.0,3.4,-3.4,-0.1
COc1ccc(NC(=O)c2ccc3[nH]c(=O)c(=O)[nH]c3c2)c(OC)c1,-0.3,0.2,97.0,-13.8,13.8,1.2
O=C1c2ccccc2NC(c2cccc(O)c2)N1Cc1ccco1 (centres undefined),-0.8,-0.4,97.0,1.9,-1.9,48.0*
CC1CCN(Cc2nnnn2CCCC(=O)NCC(C)(C)N2CCOCC2)CC1,-0.5,-0.9,102.0,-4.2,4.2,-1.1
CC/C(=N/NC(=O)c1ccc2c(c1)OCO2)c1ccccc1O,0.0,4.3,97.0,99.7*,-99.7,10.6
CCOc1nc(C)nc(NC(=O)NS(=O)(=O)c2ccccc2Cl)n1,0.1,-0.2,96.0,-61.2,61.2*,2.4
Cc1cc(C)c2nc(-c3ccccn3)cc(C(=O)NCc3ccco3)c2c1,2.5,0.5,105.0,0.3,-0.3,69.4*
Cc1ccc(-c2nc3ccccc3c(=O)n2CCCn2ccnc2)cc1,0.1,-0.2,99.0,-18.5,18.5,5.2
O=C(CCc1ccccc1)N/N=C/c1cc(Br)ccc1O,-0.9,12.1*,103.0,23.8,-23.8,32.6
CN(C)S(=O)(=O)c1ccc(-c2csc(N/N=C/c3ccco3)n2)cc1,-10.7,0.1,91.0,nt,nt,0.2
CCCOc1ccccc1NC(=O)c1c(-c2ccccc2)noc1C,-1.6,nt,106.0,45.9,-45.9,6.2
C#CCNC(=O)C1=C[C@@H](c2cn(C(C)=O)c3ccccc23)C[C@@H](OCCCCO)O1,1.1,0.8,105.0,5.7,-5.7,65.4*
O=C(COc1cccc2c1CCNC2=O)Nc1cccc(F)c1,-0.3,-0.1,94.0,-6.8,6.8,49.1*
COc1ccc(CN2C=C3C(=O)C(C)(OC(=O)CCc4ccccc4)C(=O)C=C3C=C2c2ccc(C#N)cc2)cc1 (centres undefined),-1.7,0.3,104.0,-5.9,5.9,4.4
CCOC(=O)c1ccccc1NC(=O)C1CC(=O)N(c2ccccc2)C1 (centres undefined),1.9,0.0,99.0,9.2,-9.2,2.1
CCC(=O)c1ccc(OCc2ccc(C(=O)OC)cc2)c(OC)c1,1.3,-0.2,97.0,50.4,-50.4,8.8
COc1ccc(/C(C)=N/NC(=O)c2cccc(S(=O)(=O)N3CCCC3)c2)c(O)c1,-5.0,33.4*,97.0,102.6*,-102.6,-2.7
O=C(Cn1c(=O)oc2cc(S(=O)(=O)N3CCCCC3)ccc21)N1CCc2ccccc21,0.5,-0.2,99.0,-1.0,1.0,5.4
SMILES,GAA850 FXN act,HIF activator,ABCB6 inh 2,SR-BI HDL uptake,SR-BI uptake up,AHR act
CCOC(=O)c1c(C)n(C)c2ccc(OCC(O)Cn3nc(C)cc3C)cc12 (centres undefined),-0.4,0.1,93.0,2.7,-2.7,9.7
CC(Oc1ccccc1)C(=O)N=Nc1c(O)[nH]c2ccc([N+](=O)[O-])cc12 (centres undefined),0.4,-0.2,94.0,5.1,-5.1,63.4*
CCc1nc(SCC(=O)c2ccccc2)c2ccccc2n1,6.9,?,97.0,9.6,-9.6,50.9*
COc1ccc(OC)c2sc(NC(=O)c3ccc(Cl)s3)nc12,-0.6,-0.1,89.0,87.2*,-87.2,30.3
O=C(c1ccco1)N1CCN(C(=O)c2ccco2)CC1,nt,nt,92.0,nt,nt,nt
CC(=O)Nc1cccc(-c2nc3ccc(NC(C)=O)cc3s2)c1,4.8,2.0,97.0,39.4,-39.4,3.7
COC(=O)c1ccccc1-c1ccc(/C=N/NC(=O)c2cc3ccccc3o2)o1,-2.0,0.0,100.0,12.1,-12.1,6.5
Cc1ccc2cc3c(NC(=O)C(C)C)nn(C)c3nc2c1,-2.5,0.0,98.0,5.2,-5.2,66.1*
Cc1cccnc1Nc1nc(-c2ccc(O)cc2O)cs1,2.0,2.9,101.0,71.5*,-71.5,60.8*
CC1(C(=O)N2CCC(CO)(Cc3cccc(C(F)(F)F)c3)CC2)CC1,0.4,-0.5,100.0,85.2*,-85.2,1.1
O=C(N/N=C/c1ccc2c(c1)OCO2)c1cc2ccccc2o1,0.4,0.1,101.0,nt,nt,69.0*
O=C(Nc1cccs1)Nc1c(F)c(F)c(F)c(F)c1F,1.2,-0.1,102.0,1.0,-1.0,6.2
CCOc1ccc(NC(=O)CN(C)C(=O)c2cccc3ccccc23)cc1OCC,0.6,nt,103.0,77.7*,-77.7,nt
CC(C)CN1CCC(CNC(=O)CCc2nnc(Cc3c[nH]c4ccccc34)o2)CC1,2.4,-0.9,91.0,9.0,-9.0,3.5
O=C1c2ccccc2C(=O)N1CCCCSc1nnc2ccccn12,0.6,-0.3,98.0,-9.8,9.8,-2.9
O=C(Nc1ccc(F)cc1)C(Sc1nc2ccccc2[nH]1)c1ccccc1 (centres undefined),2.2,-0.4,99.0,5.3,-5.3,69.3*
NC(=O)CC1Nc2cccc3cccc(c23)NC1=O (centres undefined),1.7,-0.2,98.0,nt,nt,50.8*
CCOC(=O)c1c(C)[nH]c(C(=O)OCc2ccc([N+](=O)[O-])cc2)c1C,2.0,-0.1,93.0,28.2,-28.2,52.8*
CCOC(=O)c1c(C)n(C)c2ccc(OCC(N)=O)cc12,-2.2,0.1,94.0,15.2,-15.2,69.8*
Cc1ccc(Nc2nc(N/N=C/c3c[nH]c4ccccc34)nc(N3CCOCC3)n2)cc1,1.9,0.7,91.0,110.3*,-110.3,51.4*
COc1cccc(C(=O)Oc2c(Br)cc(Br)cc2/C=N/NC(=O)c2cc(C)[nH]n2)c1,-5.5,5.4,92.0,102.9*,-102.9,34.2
CCC(=O)N/C(N)=N/c1nc(C)c2cc(C)c(C)cc2n1,-1.1,0.3,101.0,nt,nt,50.4*
